Values after ≈ are worked out from the molar mass of the structure shown.
What was measured:
Assay type in all cases: functional
Enterobacter cloacae [1] = experiment: Minimum inhibitory concentration against Enterobacter cloacae (265A beta-lactamase containing)
Outline: (§1)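 Agar dilution: compounds diluted in 0.1 M phosphate buffer pH 7.0 and incorporated into Mueller-Hinton agar with 1% Bacto-Supplement C at 50 °C. Fresh overnight cultures diluted to about 1×10^4 cells/µL; 1 µL spotted on plates. Incubated overnight at 35 °C in ambient air. MIC taken as the lowest concentration preventing visible growth.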

Enterobacter cloacae [2] = experiment: Minimum inhibitory concentration against Enterobacter cloacae (EB5); outline: as §1
Escherichia coli [3] = experiment: Minimum inhibitory concentration against Escherichia coli (EC14); outline: as §1
Escherichia coli [4] = experiment: Minimum inhibitory concentration against Escherichia coli (TEM beta-lactamase containing); outline: as §1
Haemophilus influenzae = experiment: Minimum inhibitory concentration against Haemophilus influenzae (C.L.); outline: as §1
Klebsiella [5] = experiment: Minimum inhibitory concentration against Klebsiella (KAE beta-lactamase containing); outline: as §1
Klebsiella [6] = experiment: Minimum inhibitory concentration against Klebsiella (X26); outline: as §1
Morganella morganii = experiment: Minimum inhibitory concentration against Proteus morganii (PR 15); outline: as §1
Pseudomonas aeruginosa = experiment: Minimum inhibitory concentration against Pseudomonas aeruginosa (X528); outline: as §1
Providencia rettgeri = experiment: Minimum inhibitory concentration against Proteus rettgeri (C24); outline: as §1
Salmonella = experiment: Minimum inhibitory concentration against Salmonella (X514); outline: as §1
[7] = test system: Staphylococcus epidermidis; experiment: Minimum inhibitory concentration against Staphylococcus epidermidis (222); outline: as §1
Streptococcus pyogenes = experiment: Minimum inhibitory concentration against Streptococcus pyogenes (C203); outline: as §1
Streptococcus pneumoniae = experiment: Minimum inhibitory concentration against Streptococcus pneumoniae (PARK); outline: as §1
Staphylococcus aureus = experiment: Minimum inhibitory concentration against Staphylococcus aureus (X1.1); outline: as §1
[8] = Enterobacter cloacae, read-out: MIC
[9] = Escherichia coli, read-out: MIC
[10] = Haemophilus influenzae, read-out: MIC
[11] = Morganella morganii, read-out: MIC
[12] = Pseudomonas aeruginosa, read-out: MIC
[13] = Providencia rettgeri, read-out: MIC
[14] = Staphylococcus epidermidis, read-out: MIC
[15] = Streptococcus pyogenes, read-out: MIC
[16] = Streptococcus pneumoniae, read-out: MIC
[17] = Staphylococcus aureus, read-out: MIC

SMILES | MIC (Enterobacter cloacae [1]; [8]) | MIC (Enterobacter cloacae [2]; [8]) | MIC (Escherichia coli [3]; [9]) | MIC (Escherichia coli [4]; [9]) | MIC (Haemophilus influenzae; [10]) | MIC (Klebsiella [5]; Klebsiella, read-out: MIC) | MIC (Klebsiella [6]; Klebsiella, read-out: MIC) | MIC (Morganella morganii; [11]) | MIC (Pseudomonas aeruginosa; [12]) | MIC (Providencia rettgeri; [13]) | MIC (Salmonella; Salmonella, read-out: MIC) | MIC [7, 14] | MIC (Streptococcus pyogenes; [15]) | MIC (Streptococcus pneumoniae; [16]) | MIC (Staphylococcus aureus; [17]) | further results
CO/N=C(/C(=O)N[C@@H]1C(=O)N2C(C(=O)O)=C(S(=O)(=O)c3cccs3)CC[C@H]12)c1csc(N)n1 | > 128 µg/mL | 8 µg/mL (≈ 15.6 µM) | 2 µg/mL (≈ 3.91 µM) | 128 µg/mL (≈ 250 µM) | 1 µg/mL (≈ 1.95 µM) | > 128 µg/mL | 2 µg/mL (≈ 3.91 µM) | 64 µg/mL (≈ 125 µM) | > 128 µg/mL | 64 µg/mL (≈ 125 µM) | 0.5 µg/mL (≈ 0.977 µM) | 16 µg/mL (≈ 31.3 µM) | 0.015 µg/mL (≈ 0.0293 µM) | 0.03 µg/mL (≈ 0.0586 µM) | 4 µg/mL (≈ 7.82 µM) | 
CO/N=C(/C(=O)N[C@@H]1C(=O)N2C(C(=O)O)=C(S(=O)(=O)c3cccnc3)CC[C@H]12)c1csc(N)n1 | > 128 µg/mL | 16 µg/mL (≈ 31.6 µM) | 1 µg/mL (≈ 1.97 µM) | 4 µg/mL (≈ 7.9 µM) | 1 µg/mL (≈ 1.97 µM) | > 128 µg/mL | 2 µg/mL (≈ 3.95 µM) | > 128 µg/mL | > 128 µg/mL | > 128 µg/mL | 2 µg/mL (≈ 3.95 µM) | 32 µg/mL (≈ 63.2 µM) | 0.06 µg/mL (≈ 0.118 µM) | 0.125 µg/mL (≈ 0.247 µM) | 16 µg/mL (≈ 31.6 µM) | 
CO/N=C(/C(=O)N[C@@H]1C(=O)N2C(C(=O)O)=C(S(C)(=O)=O)CC[C@H]12)c1csc(N)n1 | > 128 µg/mL | 2 µg/mL (≈ 4.51 µM) | 0.25 µg/mL (≈ 0.564 µM) | 1 µg/mL (≈ 2.25 µM) | 0.25 µg/mL (≈ 0.564 µM) | 64 µg/mL (≈ 144 µM) | 0.06 µg/mL (≈ 0.135 µM) | 1 µg/mL (≈ 2.25 µM) | > 128 µg/mL | 0.5 µg/mL (≈ 1.13 µM) | 0.125 µg/mL (≈ 0.282 µM) | 32 µg/mL (≈ 72.2 µM) | 0.06 µg/mL (≈ 0.135 µM) | 0.06 µg/mL (≈ 0.135 µM) | 16 µg/mL (≈ 36.1 µM) | 
CS(=O)(=O)C1=C(C(=O)O)N2C(=O)[C@@H](NC(=O)COc3ccccc3)[C@H]2SC1 (stereo in doubt; 7 (1-S)) |  |  |  |  |  |  |  |  |  |  |  |  |  |  |  | MIC (Enterobacter cloacae [1]): 128 µg/mL (≈ 310 µM); MIC (Enterobacter cloacae [2]): 128 µg/mL (≈ 310 µM); MIC (Escherichia coli [3]): 64 µg/mL (≈ 155 µM); MIC (Escherichia coli [4]): 128 µg/mL (≈ 310 µM); MIC (Haemophilus influenzae): 1 µg/mL (≈ 2.42 µM); MIC (Klebsiella [5]): 128 µg/mL (≈ 310 µM); MIC (Klebsiella [6]): 8 µg/mL (≈ 19.4 µM); MIC (Morganella morganii): 128 µg/mL (≈ 310 µM); MIC (Pseudomonas aeruginosa): 128 µg/mL (≈ 310 µM); MIC (Providencia rettgeri): 128 µg/mL (≈ 310 µM); MIC (Salmonella): 64 µg/mL (≈ 155 µM); MIC [7]: 0.25 µg/mL (≈ 0.606 µM); MIC (Streptococcus pyogenes): 0.125 µg/mL (≈ 0.303 µM); MIC (Streptococcus pneumoniae): 0.25 µg/mL (≈ 0.606 µM); MIC (Staphylococcus aureus): 0.25 µg/mL (≈ 0.606 µM)
CS(=O)(=O)C1=C(C(=O)O)N2C(=O)[C@@H](NC(=O)COc3ccccc3)[C@H]2CC1 (stereo in doubt; 7) | > 128 µg/mL | > 128 µg/mL | 4 µg/mL (≈ 10.1 µM) | > 128 µg/mL |  | > 128 µg/mL | 8 µg/mL (≈ 20.3 µM) | > 128 µg/mL | > 128 µg/mL | > 128 µg/mL |  | 0.5 µg/mL (≈ 1.27 µM) |  |  | 0.25 µg/mL (≈ 0.634 µM) | MIC (Haemophilus influenzae): 16 µg/mL (≈ 40.6 µM); MIC (Salmonella): 8 µg/mL (≈ 20.3 µM); MIC (Streptococcus pyogenes): 0.015 µg/mL (≈ 0.038 µM); MIC (Streptococcus pneumoniae): 0.06 µg/mL (≈ 0.152 µM)
N[C@@H](C(=O)N[C@@H]1C(=O)N2C(C(=O)O)=C(Cl)CS[C@H]12)c1ccccc1 [CEFACLOR ANHYDROUS] | > 128 µg/mL | 16 µg/mL (≈ 43.5 µM) | 0.5 µg/mL (≈ 1.36 µM) | 1 µg/mL (≈ 2.72 µM) | 2 µg/mL (≈ 5.44 µM) | > 128 µg/mL | 0.25 µg/mL (≈ 0.68 µM) | > 128 µg/mL | > 128 µg/mL | 64 µg/mL (≈ 174 µM) | 2 µg/mL (≈ 5.44 µM) | 4 µg/mL (≈ 10.9 µM) | 0.25 µg/mL (≈ 0.68 µM) | 1 µg/mL (≈ 2.72 µM) | 2 µg/mL (≈ 5.44 µM) | 
CO/N=C(\C(=O)N[C@@H]1C(=O)N2C(C(=O)O)=C(COC(C)=O)CS[C@H]12)c1csc(N)n1 [CEFOTAXIME] | 32 µg/mL (≈ 70.3 µM) | 0.125 µg/mL (≈ 0.274 µM) | 0.03 µg/mL (≈ 0.0659 µM) | 0.03 µg/mL (≈ 0.0659 µM) | 0.015 µg/mL (≈ 0.0329 µM) | 2 µg/mL (≈ 4.39 µM) | 0.008 µg/mL (≈ 0.0176 µM) | 0.25 µg/mL (≈ 0.549 µM) | 32 µg/mL (≈ 70.3 µM) | 0.125 µg/mL (≈ 0.274 µM) | 0.03 µg/mL (≈ 0.0659 µM) | 2 µg/mL (≈ 4.39 µM) | 0.015 µg/mL (≈ 0.0329 µM) | 0.015 µg/mL (≈ 0.0329 µM) | 2 µg/mL (≈ 4.39 µM) | 

— ChEMBL document CHEMBL1124364, “3-Sulfonyl-1-carba-1-dethiacephems” (1989)
